Results on 11 compounds are retold here after ChEMBL document CHEMBL1127461, “Synthesis of new acyclic pyrimidine nucleoside analogs as potential antiviral drugs” (J Med Chem, 1994).

Data set [1] concerns Human alphaherpesvirus 1. Briefly: In Vitro antiviral activity against HSV-1 at 500 ug/mL concentration. It counts as functional. The method in brief: (§1)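 Mouse embryo cell cultures infected with HSV-1 were exposed to compound at 0.05, 0.5, 5, 50 and 500 μg/mL for 3 days. Infected cultures were then inspected macro- and microscopically, and reduction or inhibition of virus-induced cell destruction was scored. Aciclovir, 5-ethyldeoxyuridine and PMEG served as reference drugs.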

Data set [2] has as its system Human alphaherpesvirus 1. Briefly: In Vitro antiviral activity against HSV-1 at 0.5 ug/mL concentration. Type of data set: functional. The method in brief: as §1
Data set [3] relates to Human alphaherpesvirus 1. Briefly: In Vitro antiviral activity against HSV-1 at 50 ug/mL concentration. It counts as functional. The method, boiled down: as §1
The test system of data set [4] is Human alphaherpesvirus 1. Kind of data set: In Vitro antiviral activity against HSV-1 at 0.05 ug/mL concentration. It counts as functional. The method in brief:
as §1

Data set [5] can be described thus: In Vitro cytotoxicity against HSV-1 at 5 ug/mL concentration. The settings on record: human alphaherpesvirus 1, in vitro. It counts as organism-based. The method, boiled down:
(§2)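 Uninfected mouse embryo cell cultures were exposed to compound at 0.05, 0.5, 5, 50 and 500 μg/mL for 3 days. Cultures were then examined macro- and microscopically, and growth inhibition or disruption of the cells was taken as cytotoxicity.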

Data set [6] in a line: In Vitro cytotoxicity […] at 50 ug/mL concentration. It counts as organism-based. The method in brief: as §2
The nature of data set [7]: In Vitro cytotoxicity […] at 500 ug/mL concentration. Type of data set: organism-based. The method in brief:
as §2

Data set [8] concerns Human alphaherpesvirus 1. Briefly: In Vitro antiviral activity against HSV-1 at 5 ug/mL concentration. Type of data set: functional. The method in brief: as §1

In general, inhibition refers to the change of the read-out against control, counted positive when it falls.

Turning to `O=[N+]([O-])c1c(O)nc(O)nc1NCCCCO`, 500 µg/mL produced 0% inhibition with Human alphaherpesvirus 1 [1]. This compound also came in with an inhibition at 0.5 µg/mL with Human alphaherpesvirus 1 [2] of 0%. The same compound returned an inhibition at 50 µg/mL with Human alphaherpesvirus 1 [3] of 0%. For the same compound, testing at 0.05 µg/mL in the data set on Human alphaherpesvirus 1 [4] gave an inhibition of 0%. In data set [5], this compound gave an inhibition at 5 ug/mL of 0%. The compound also came in with an inhibition at 50 ug/mL in data set [6] of 0%. The same compound had an inhibition at 500 ug/mL in data set [7] of 0%. The inhibition at 5 µg/mL with Human alphaherpesvirus 1 [8] worked out at 0%.

As for `Nc1nc(O)c([N+](=O)[O-])c(NCCCCO)n1`, the inhibition at 500 µg/mL in the data set with Human alphaherpesvirus 1 [1] was 0%. The compound also returned an inhibition at 0.5 µg/mL with Human alphaherpesvirus 1 [2] of 0%. The same compound came in with an inhibition at 50 µg/mL in the data set with Human alphaherpesvirus 1 [3] of 0%. Also, the inhibition at 0.05 µg/mL in the data set on Human alphaherpesvirus 1 [4] stood at 0%. Further, the inhibition at 5 ug/mL in data set [5] is 0%. The inhibition at 50 ug/mL in data set [6] is 0%. Moreover, in data set [7], the inhibition at 500 ug/mL was 100%. Also, in the data set on Human alphaherpesvirus 1 [8], the inhibition at 5 µg/mL turned out to be 0%.

On to `Nc1nc(O)c([N+](=O)[O-])c(NCCOCP(=O)(O)O)n1`, for which the inhibition at 500 µg/mL with Human alphaherpesvirus 1 [1] is 0%. Moreover, the inhibition at 0.5 µg/mL with Human alphaherpesvirus 1 [2] was 0%. Also, the inhibition at 50 µg/mL in the data set with Human alphaherpesvirus 1 [3] was 0%. The inhibition at 0.05 µg/mL in the data set with Human alphaherpesvirus 1 [4] stood at 0%. In data set [5], this compound gave an inhibition at 5 ug/mL of 0%. Further, in data set [6], the inhibition at 50 ug/mL was determined as 0%. In data set [7], the inhibition at 500 ug/mL is 0%. For the same compound, in the data set with Human alphaherpesvirus 1 [8], testing at 5 µg/mL gave an inhibition of 0%.

In turn, `OCCCCNc1cc(O)nc(O)n1` registered an inhibition at 500 µg/mL in the data set with Human alphaherpesvirus 1 [1] of 0%. Besides, at 0.5 µg/mL the inhibition in the data set on Human alphaherpesvirus 1 [2] was 0%. In the data set with Human alphaherpesvirus 1 [3], this compound had an inhibition at 50 µg/mL of 0%. 0.05 µg/mL produced 0% inhibition in the data set with Human alphaherpesvirus 1 [4]. The inhibition at 5 ug/mL in data set [5] turned out to be 0%. In data set [6], this compound gave an inhibition at 50 ug/mL of 0%. Besides, the inhibition at 500 ug/mL in data set [7] turned out to be 25%. In addition, the inhibition at 5 µg/mL in the data set on Human alphaherpesvirus 1 [8] is 0%.

For the compound `Nc1nc(Cl)cc(NCCCCO)n1`, in the data set on Human alphaherpesvirus 1 [1], the inhibition at 500 µg/mL is 0%. In the data set on Human alphaherpesvirus 1 [2], this compound gave an inhibition at 0.5 µg/mL of 0%. The compound further came in with an inhibition at 50 µg/mL in the data set on Human alphaherpesvirus 1 [3] of 0%. In the data set with Human alphaherpesvirus 1 [4], this compound returned an inhibition at 0.05 µg/mL of 0%. This compound also came in with an inhibition at 5 ug/mL in data set [5] of 0%. Besides, the inhibition at 50 ug/mL in data set [6] was 0%. In data set [7], this compound came in with an inhibition at 500 ug/mL of 50%. This compound returned an inhibition at 5 µg/mL in the data set on Human alphaherpesvirus 1 [8] of 0%.

The compound `Nc1nc(O)c(N)c(NCCOCP(=O)(O)O)n1` showed an inhibition at 0.5 µg/mL with Human alphaherpesvirus 1 [2] of 100%. The compound further showed an inhibition at 0.05 µg/mL in the data set with Human alphaherpesvirus 1 [4] of 50%. The compound also gave an inhibition at 500 ug/mL in data set [7] of 75%. Also, at 5 µg/mL the inhibition in the data set with Human alphaherpesvirus 1 [8] was 100%.

`Nc1nc(O)c2ncn(COCCP(=O)(O)O)c2n1` returned an inhibition at 0.5 µg/mL in the data set on Human alphaherpesvirus 1 [2] of 100%. Moreover, 0.05 µg/mL produced 100% inhibition with Human alphaherpesvirus 1 [4].

`Nc1nc(O)cc(NCCCCO)n1`: the inhibition at 500 µg/mL with Human alphaherpesvirus 1 [1] turned out to be 0%. Also, the inhibition at 0.5 µg/mL in the data set with Human alphaherpesvirus 1 [2] worked out at 0%. In addition, the inhibition at 50 µg/mL with Human alphaherpesvirus 1 [3] came to 0%. In the data set with Human alphaherpesvirus 1 [4], this compound showed an inhibition at 0.05 µg/mL of 0%. In data set [5], the inhibition at 5 ug/mL was 0%. In addition, the inhibition at 50 ug/mL in data set [6] worked out at 0%. For the same compound, the inhibition at 500 ug/mL in data set [7] came to 0%. The inhibition at 5 µg/mL in the data set on Human alphaherpesvirus 1 [8] worked out at 0%.

Turning to `OCCCCNc1nc(O)nc(O)c1I`, in the data set with Human alphaherpesvirus 1 [1], the inhibition at 500 µg/mL came to 0%. In the data set on Human alphaherpesvirus 1 [2], this compound came in with an inhibition at 0.5 µg/mL of 0%. Further, in the data set on Human alphaherpesvirus 1 [3], at 50 µg/mL the inhibition was 0%. In addition, the inhibition at 0.05 µg/mL in the data set with Human alphaherpesvirus 1 [4] amounted to 0%. Also, the inhibition at 5 ug/mL in data set [5] turned out to be 0%. The compound also had an inhibition at 50 ug/mL in data set [6] of 100%. Besides, the inhibition at 500 ug/mL in data set [7] is 100%. Testing at 5 µg/mL in the data set on Human alphaherpesvirus 1 [8] gave an inhibition of 0%.

The compound `Nc1nc2c(ncn2COCCO)c(=O)[nH]1` [ACYCLOVIR] yielded an inhibition at 500 µg/mL with Human alphaherpesvirus 1 [1] of 100%. This compound displayed an inhibition at 0.5 µg/mL with Human alphaherpesvirus 1 [2] of 100%. In addition, the inhibition at 50 µg/mL in the data set with Human alphaherpesvirus 1 [3] came out at 100%. The inhibition at 0.05 µg/mL in the data set on Human alphaherpesvirus 1 [4] was determined as 100%. Further, in data set [5], the inhibition at 5 ug/mL was found to be 0%. In addition, in data set [6], the inhibition at 50 ug/mL turned out to be 0%. In data set [7], this compound yielded an inhibition at 500 ug/mL of 0%. Besides, the inhibition at 5 µg/mL with Human alphaherpesvirus 1 [8] worked out at 100%.

`CCc1cn([C@H]2C[C@H](O)[C@@H](CO)O2)c(=O)[nH]c1=O` [EDOXUDINE] yielded an inhibition at 500 µg/mL in the data set with Human alphaherpesvirus 1 [1] of 100%. The same compound yielded an inhibition at 0.5 µg/mL in the data set with Human alphaherpesvirus 1 [2] of 25%. The same compound came in with an inhibition at 50 µg/mL with Human alphaherpesvirus 1 [3] of 100%. In the data set with Human alphaherpesvirus 1 [4], this compound gave an inhibition at 0.05 µg/mL of 0%. In addition, the inhibition at 5 ug/mL in data set [5] was 0%. For the same compound, in data set [6], the inhibition at 50 ug/mL came to 0%. Moreover, the inhibition at 500 ug/mL in data set [7] was 0%. Further, 5 µg/mL produced 100% inhibition in the data set on Human alphaherpesvirus 1 [8].
